# ChEMBL document CHEMBL1127078, “Fluorocyclopropyl quinolones. 1. Synthesis and structure-activity relationships of 1-(2-fluorocyclopropyl)-3-pyridonecarboxylic acid antibacterial agents” (J Med Chem, 1993)
# Key:
# [1] = test system: Staphylococcus epidermidis; experiment: Tested for minimum inhibitory concentration against Staphylococcus epidermidis 56556; type: functional
# In short: (§1)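 Twofold broth microdilution in Mueller-Hinton broth, inoculum approximately 10^6 cfu/mL. Plates incubated 18 h at 37 °C. MIC taken as the lowest concentration preventing visible bacterial growth.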
# Enterococcus faecalis = experiment: Tested for minimum inhibitory concentration against Enterococcus faecalis ATCC 19433; type: functional; in short: as §1
# Pseudomonas aeruginosa = experiment: Tested for minimum inhibitory concentration against Pseudomonas aeruginosa 32121; type: functional; in short: as §1
# Staphylococcus aureus [2] = experiment: Tested for minimum inhibitory concentration against Staphylococcus aureus Smith; type: functional; in short: as §1
# Klebsiella pneumoniae = experiment: Tested for minimum inhibitory concentration against Klebsiella pneumoniae; type: functional; in short: as §1
# Streptococcus pyogenes = experiment: Tested for minimum inhibitory concentration against Streptococcus pyogenes G-36; type: functional; in short: as §1
# Proteus vulgaris = experiment: Tested for minimum inhibitory concentration against Proteus vulgaris 08601; type: functional; in short: as §1
# Staphylococcus aureus [3] = experiment: Tested for minimum inhibitory concentration against Staphylococcus aureus 209P; type: functional; in short: as §1
# Enterobacter cloacae [4] = experiment: (§2) Tested for minimum inhibitory concentration against Enterobacter cloacae 03400; type: functional; in short: as §1
# Escherichia coli [5] = experiment: Tested for minimum inhibitory concentration against Escherichia coli NIHJ; type: functional; in short: as §1
# [6] = Partition coefficient of the compound; type: ADME; conditions: CHCl3-0.1 M phosphate buffer (pH 7.4)
# In short: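 Shake-flask distribution between CHCl3 and 0.1 M sodium phosphate buffer pH 7.4, each phase presaturated with the other. About 1–2 mg sample dissolved in the aqueous phase and its UV maximum absorbance recorded. Equal 10 mL volumes shaken 30 min at room temperature, then left 1 h to separate. Aqueous-layer UV maximum re-read. P' calculated as a ratio of the absorbance readings.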
# Enterobacter cloacae [7] = experiment: as §2; type: functional; remark: listed apart in the source
# Escherichia coli [8] = experiment: Tested for minimum inhibitory concentration against Escherichia coli KL-16; type: functional; in short: as §1
# [9] = target: DNA gyrase (Escherichia coli) (UniProt P0AES6+P0AES4); experiment: (§3) Dose required to inhibit DNA gyrase in Escherichia coli; type: protein-complex assay
# Escherichia coli [10] = experiment: as §3; type: functional; conditions: read-out: ID50 (the source's name)
# Escherichia coli [11] = experiment: Tested for minimum inhibitory concentration against Escherichia coli KL16; type: functional; in short: as §1
# [12] = Escherichia coli, read-out: MIC
# [13] = Proteus vulgaris, read-out: MIC
# [14] = Klebsiella pneumoniae, read-out: MIC
# [15] = Pseudomonas aeruginosa, read-out: MIC
# [16] = Staphylococcus aureus, read-out: MIC
# [17] = Staphylococcus epidermidis, read-out: MIC
# [18] = Enterococcus faecalis, ATCC 19433, read-out: MIC
SMILES,MIC [1],MIC (Enterococcus faecalis),MIC (Pseudomonas aeruginosa),MIC (Staphylococcus aureus [2]),MIC (Klebsiella pneumoniae),MIC (Streptococcus pyogenes),MIC (Staphylococcus aureus [3]),MIC (Proteus vulgaris; [13]),other results
CN1CCN(c2nc3c(cc2F)c(=O)c(C(=O)O)cn3C2CC2F)CC1 (stereo in doubt; 36),0.39 µg/mL,1.56 µg/mL,0.2 µg/mL,0.2 µg/mL,0.2 µg/mL,6.25 µg/mL,0.39 µg/mL,,MIC (Proteus vulgaris): 0.2 µg/mL
CN1CCN(c2c(F)cc3c(=O)c(C(=O)O)cn(C4CC4F)c3c2F)CC1 (stereo in doubt; 31),3.13 µg/mL,25 µg/mL,0.78 µg/mL,1.56 µg/mL,0.2 µg/mL,100 µg/mL,1.56 µg/mL,≤ 0.05 µg/mL,MIC (Enterobacter cloacae [4]): ≤ 0.05 µg/mL; MIC (Escherichia coli [5]; [12]): ≤ 0.05 µg/mL
O=C(O)c1cn(C2CC2F)c2cc(N3CCNCC3)c(F)cc2c1=O (stereo in doubt; 25),0.78 µg/mL,12.5 µg/mL,0.1 µg/mL,0.39 µg/mL,0.1 µg/mL,50 µg/mL,0.78 µg/mL,,
C[C@H]1CN(c2c(F)cc3c(=O)c(C(=O)O)cn(C4CC4F)c3c2F)CCN1 (stereo in doubt; 33),3.13 µg/mL,12.5 µg/mL,0.39 µg/mL,0.78 µg/mL,,50 µg/mL,1.56 µg/mL,≤ 0.05 µg/mL,MIC (Klebsiella pneumoniae; [14]): 0.1 µg/mL; MIC (Enterobacter cloacae [4]): ≤ 0.05 µg/mL; MIC (Escherichia coli [5]; [12]): ≤ 0.05 µg/mL
CN1CCN(c2cc3c(cc2F)c(=O)c(C(=O)O)cn3C2CC2F)CC1 (stereo in doubt; 26) [listing 1 of 2 here],0.1 µg/mL,0.78 µg/mL,,<=0.05 ug ml-1,<=0.05 ug ml-1,1.56 µg/mL,0.1 µg/mL,≤ 0.05 µg/mL,P' [6]: 7; MIC (Enterobacter cloacae [7]): ≤ 0.05 µg/mL; MIC (Pseudomonas aeruginosa; [15]): 0.2 µg/mL; MIC (Escherichia coli [8]; [12]): 0.05 µg/mL; MIC (Escherichia coli [5]): ≤ 0.05 µg/mL
C[C@@H]1CN(c2c(F)cc3c(=O)c(C(=O)O)cn(C4CC4F)c3c2F)CCN1 (stereo in doubt; 35),3.13 µg/mL,12.5 µg/mL,0.78 µg/mL,,0.2 µg/mL,50 µg/mL,1.56 µg/mL,,MIC (Staphylococcus aureus [2]; [16]): 0.78 µg/mL; MIC (Proteus vulgaris): 0.2 µg/mL
CN1CCN(c2cc3c(cc2F)c(=O)c(C(=O)O)cn3[C@@H]2C[C@@H]2F)CC1 (stereo in doubt; 39) [listing 1 of 2 here],,,,,,,,,ID50 [9]: 0.34 µg/mL
CN1CCN(c2c(F)cc3c(=O)c(C(=O)O)cn(C4CC4F)c3c2F)CC1 (stereo in doubt; 30),0.2 µg/mL,0.78 µg/mL,0.1 µg/mL,<=0.05 ug ml-1,<=0.05 ug ml-1,3.13 µg/mL,0.1 µg/mL,,
CN1CCN(c2cc3c(cc2F)c(=O)c(C(=O)O)cn3[C@@H]2C[C@@H]2F)CC1 (stereo in doubt; 38) [listing 1 of 2 here],,,,,,,,,ID50 [9]: 0.18 µg/mL
O=C(O)c1cn(C2CC2F)c2c(F)c(N3CCNCC3)c(F)cc2c1=O (stereo in doubt; 29),3.13 µg/mL,25 µg/mL,0.39 µg/mL,0.78 µg/mL,0.2 µg/mL,50 µg/mL,1.56 µg/mL,≤ 0.05 µg/mL,MIC (Enterobacter cloacae [4]): ≤ 0.05 µg/mL; MIC (Escherichia coli [5]; [12]): 0.1 µg/mL
CN1CCN(c2cc3c(cc2F)c(=O)c(C(=O)O)cn3C2CC2)CC1,,,,,,,,,IC50 (Escherichia coli [10]): 0.47 µg/mL; P' [6]: 20; MIC (Escherichia coli [11]): 0.05 µg/mL
O=C(O)c1cn(C2CC2F)c2cc(N3CCNCC3)c(F)cc2c1=O (stereo in doubt; 24),0.2 µg/mL,1.56 µg/mL,,0.1 µg/mL,,1.56 µg/mL,0.1 µg/mL,≤ 0.05 µg/mL,P' [6]: 0.16; MIC (Pseudomonas aeruginosa; [15]): ≤ 0.05 µg/mL; MIC (Klebsiella pneumoniae; [14]): ≤ 0.05 µg/mL; MIC (Enterobacter cloacae [4]): ≤ 0.05 µg/mL; MIC (Escherichia coli [5]; [12]): ≤ 0.05 µg/mL
CN1CCN(c2cc3c(cc2F)c(=O)c(C(=O)O)cn3[C@@H]2C[C@@H]2F)CC1 (stereo in doubt; 39) [listing 2 of 2 here],,,,,,,,≤ 0.05 µg/mL,"P' [6]: 7; MIC [1, 17]: 0.2 µg/mL; MIC (Enterobacter cloacae [7]): ≤ 0.05 µg/mL; MIC (Enterococcus faecalis; [18]): 0.78 µg/mL; MIC (Pseudomonas aeruginosa; [15]): 0.2 µg/mL; MIC (Staphylococcus aureus [2]; [16]): ≤ 0.05 µg/mL; MIC (Klebsiella pneumoniae; [14]): 0.1 µg/mL; MIC (Streptococcus pyogenes; Streptococcus pyogenes, read-out: MIC): 1.56 µg/mL; MIC (Escherichia coli [8]; [12]): 0.05 µg/mL; MIC (Escherichia coli [5]): ≤ 0.05 µg/mL; MIC (Staphylococcus aureus [3]; [16]): 0.1 µg/mL"
CN1CCN(c2cc3c(cc2F)c(=O)c(C(=O)O)cn3C2CC2F)CC1 (stereo in doubt; 27) [listing 1 of 2 here],,,,,,,,,ID50 [9]: 0.92 µg/mL
CN1CCN(c2cc3c(cc2F)c(=O)c(C(=O)O)cn3[C@@H]2C[C@@H]2F)CC1 (stereo in doubt; 38) [listing 2 of 2 here],0.2 µg/mL,,0.1 µg/mL,,<=0.05 ug ml-1,,,,P' [6]: 7.3; MIC (Escherichia coli [8]): 0.025 µg/mL
C[C@H]1CN(c2c(F)cc3c(=O)c(C(=O)O)cn(C4CC4F)c3c2F)CCN1 (stereo in doubt; 32),0.2 µg/mL,0.78 µg/mL,0.1 µg/mL,<=0.05 ug ml-1,<=0.05 ug ml-1,1.56 µg/mL,0.1 µg/mL,,
O=C(O)c1cn(C2CC2F)c2c(F)c(N3CCNCC3)c(F)cc2c1=O (stereo in doubt; 28),0.2 µg/mL,1.56 µg/mL,<=0.05 ug ml-1,0.1 µg/mL,<=0.05 ug ml-1,0.78 µg/mL,0.1 µg/mL,,MIC (Escherichia coli [5]): <=0.05 ug ml-1
CN1CCN(c2cc3c(cc2F)c(=O)c(C(=O)O)cn3C2CC2F)CC1 (stereo in doubt; 26) [listing 2 of 2 here],,,,,,,,,ID50 [9]: 0.31 µg/mL
CN1CCN(c2cc3c(cc2F)c(=O)c(C(=O)O)cn3C2CC2F)CC1 (stereo in doubt; 27) [listing 2 of 2 here],0.78 µg/mL,12.5 µg/mL,0.39 µg/mL,0.39 µg/mL,0.2 µg/mL,50 µg/mL,0.78 µg/mL,,MIC (Escherichia coli [8]): 0.1 µg/mL; MIC (Proteus vulgaris): 0.1 µg/mL
CN1CCN(c2nc3c(cc2F)c(=O)c(C(=O)O)cn3C2CC2F)CC1 (stereo in doubt; 37),1.56 µg/mL,25 µg/mL,0.78 µg/mL,0.78 µg/mL,,25 µg/mL,1.56 µg/mL,0.2 µg/mL,MIC (Klebsiella pneumoniae; [14]): 0.2 µg/mL; MIC (Enterobacter cloacae [4]): ≤ 0.05 µg/mL; MIC (Escherichia coli [5]; [12]): ≤ 0.05 µg/mL
O=C(O)c1cn(C2CC2)c2cc(N3CCNCC3)c(F)cc2c1=O [CIPROFLOXACIN],,,,,,,,≤ 0.05 µg/mL,"MIC [1, 17]: 0.2 µg/mL; ID50 [9]: 0.13 µg/mL; MIC (Enterococcus faecalis; [18]): 0.78 µg/mL; MIC (Pseudomonas aeruginosa; [15]): ≤ 0.05 µg/mL; MIC (Staphylococcus aureus [2]; [16]): ≤ 0.05 µg/mL; MIC (Klebsiella pneumoniae; [14]): ≤ 0.05 µg/mL; MIC (Escherichia coli [8]; [12]): 0.025 µg/mL; MIC (Escherichia coli [5]): ≤ 0.05 µg/mL; MIC (Staphylococcus aureus [3]; [16]): 0.1 µg/mL"
C[C@@H]1CN(c2c(F)cc3c(=O)c(C(=O)O)cn(C4CC4F)c3c2F)CCN1 (stereo in doubt; 34),0.2 µg/mL,0.78 µg/mL,0.1 µg/mL,≤ 0.05 µg/mL,,0.78 µg/mL,0.1 µg/mL,,MIC (Klebsiella pneumoniae; [14]): 0.1 µg/mL; MIC (Enterobacter cloacae [4]): ≤ 0.05 µg/mL; MIC (Escherichia coli [5]; [12]): ≤ 0.05 µg/mL; MIC (Proteus vulgaris): <=0.05 ug ml-1
